# Reference: ChEMBL document CHEMBL1255506, “Discovery of quinolines as selective glucocorticoid receptor agonists” (Bioorg Med Chem Lett, 2010)
# pEC50, pIC50: −log10 of the molar value.
# Key:
# [1] = molecular target: T1, Progesterone receptor (Homo sapiens, UniProt P06401); assay: Binding affinity to human recombinant progesterone receptor expressed in baculovirus infected Sf9 cells
# T1 sequence (P06401 whole entry): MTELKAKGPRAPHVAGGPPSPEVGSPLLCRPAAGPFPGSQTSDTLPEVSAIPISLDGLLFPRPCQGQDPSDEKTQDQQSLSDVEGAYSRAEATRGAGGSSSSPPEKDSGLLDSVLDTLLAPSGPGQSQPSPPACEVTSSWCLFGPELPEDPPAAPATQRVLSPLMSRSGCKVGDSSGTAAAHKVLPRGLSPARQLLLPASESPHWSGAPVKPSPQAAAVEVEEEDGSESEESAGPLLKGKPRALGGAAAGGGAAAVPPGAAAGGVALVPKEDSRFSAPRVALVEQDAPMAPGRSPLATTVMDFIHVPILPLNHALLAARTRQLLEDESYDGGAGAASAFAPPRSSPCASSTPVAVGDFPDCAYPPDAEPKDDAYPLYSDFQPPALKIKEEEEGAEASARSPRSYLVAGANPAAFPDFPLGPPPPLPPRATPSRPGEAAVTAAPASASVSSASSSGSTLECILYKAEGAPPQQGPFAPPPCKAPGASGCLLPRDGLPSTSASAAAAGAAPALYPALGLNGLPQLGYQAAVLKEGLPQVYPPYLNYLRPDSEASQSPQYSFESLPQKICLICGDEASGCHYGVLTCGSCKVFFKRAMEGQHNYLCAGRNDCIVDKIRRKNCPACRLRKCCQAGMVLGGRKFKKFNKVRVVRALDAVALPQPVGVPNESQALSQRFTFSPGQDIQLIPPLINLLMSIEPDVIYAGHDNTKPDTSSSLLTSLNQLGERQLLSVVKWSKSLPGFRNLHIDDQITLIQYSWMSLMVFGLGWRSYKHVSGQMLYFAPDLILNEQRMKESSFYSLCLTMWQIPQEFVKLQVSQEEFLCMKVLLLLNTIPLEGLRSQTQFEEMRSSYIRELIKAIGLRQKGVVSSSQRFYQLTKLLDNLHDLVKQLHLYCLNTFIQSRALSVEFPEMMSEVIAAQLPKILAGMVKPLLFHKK
# Outline: (§1)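 Extracts of Sf9 cells infected with recombinant baculovirus encoding the human receptor served as receptor source for competitive binding. Run in duplicate; pIC50 derived, value error stated as 0.2.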
# [2] = molecular target: T2, Mineralocorticoid receptor (Homo sapiens, UniProt P08235); assay: Binding affinity to human recombinant mineralocorticoid receptor expressed in baculovirus infected Sf9 cells; outline: as §1
# T2 sequence (P08235 whole entry): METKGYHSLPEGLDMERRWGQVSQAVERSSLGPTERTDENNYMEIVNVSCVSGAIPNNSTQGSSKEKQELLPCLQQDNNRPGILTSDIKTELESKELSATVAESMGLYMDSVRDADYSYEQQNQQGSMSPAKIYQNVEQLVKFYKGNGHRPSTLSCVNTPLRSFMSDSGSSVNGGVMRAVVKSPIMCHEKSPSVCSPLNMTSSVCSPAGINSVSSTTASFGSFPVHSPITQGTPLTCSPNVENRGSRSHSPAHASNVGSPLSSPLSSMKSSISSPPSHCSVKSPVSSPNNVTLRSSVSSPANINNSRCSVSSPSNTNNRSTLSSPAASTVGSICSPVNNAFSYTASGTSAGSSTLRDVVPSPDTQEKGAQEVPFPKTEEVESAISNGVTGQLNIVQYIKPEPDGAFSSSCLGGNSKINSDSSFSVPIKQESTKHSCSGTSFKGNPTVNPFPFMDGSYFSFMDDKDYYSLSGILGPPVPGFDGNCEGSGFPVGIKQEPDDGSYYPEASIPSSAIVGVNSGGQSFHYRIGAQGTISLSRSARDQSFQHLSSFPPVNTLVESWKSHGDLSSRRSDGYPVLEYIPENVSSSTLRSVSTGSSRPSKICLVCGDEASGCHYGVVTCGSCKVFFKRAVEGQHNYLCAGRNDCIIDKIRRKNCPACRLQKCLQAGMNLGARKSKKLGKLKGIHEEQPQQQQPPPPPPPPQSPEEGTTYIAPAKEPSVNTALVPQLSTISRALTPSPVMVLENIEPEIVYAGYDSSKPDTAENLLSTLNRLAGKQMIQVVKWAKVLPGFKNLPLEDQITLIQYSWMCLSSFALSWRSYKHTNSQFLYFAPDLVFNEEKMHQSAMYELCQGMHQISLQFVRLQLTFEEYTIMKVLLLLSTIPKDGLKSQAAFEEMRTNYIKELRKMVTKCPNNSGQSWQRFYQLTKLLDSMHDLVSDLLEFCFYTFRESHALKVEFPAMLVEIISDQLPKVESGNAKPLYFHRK
# [3] = molecular target: T3, Glucocorticoid receptor (Homo sapiens, UniProt P04150); assay: Binding affinity to human recombinant glucocorticoid receptor expressed in baculovirus infected Sf9 cells
# T3 sequence (P04150 whole entry): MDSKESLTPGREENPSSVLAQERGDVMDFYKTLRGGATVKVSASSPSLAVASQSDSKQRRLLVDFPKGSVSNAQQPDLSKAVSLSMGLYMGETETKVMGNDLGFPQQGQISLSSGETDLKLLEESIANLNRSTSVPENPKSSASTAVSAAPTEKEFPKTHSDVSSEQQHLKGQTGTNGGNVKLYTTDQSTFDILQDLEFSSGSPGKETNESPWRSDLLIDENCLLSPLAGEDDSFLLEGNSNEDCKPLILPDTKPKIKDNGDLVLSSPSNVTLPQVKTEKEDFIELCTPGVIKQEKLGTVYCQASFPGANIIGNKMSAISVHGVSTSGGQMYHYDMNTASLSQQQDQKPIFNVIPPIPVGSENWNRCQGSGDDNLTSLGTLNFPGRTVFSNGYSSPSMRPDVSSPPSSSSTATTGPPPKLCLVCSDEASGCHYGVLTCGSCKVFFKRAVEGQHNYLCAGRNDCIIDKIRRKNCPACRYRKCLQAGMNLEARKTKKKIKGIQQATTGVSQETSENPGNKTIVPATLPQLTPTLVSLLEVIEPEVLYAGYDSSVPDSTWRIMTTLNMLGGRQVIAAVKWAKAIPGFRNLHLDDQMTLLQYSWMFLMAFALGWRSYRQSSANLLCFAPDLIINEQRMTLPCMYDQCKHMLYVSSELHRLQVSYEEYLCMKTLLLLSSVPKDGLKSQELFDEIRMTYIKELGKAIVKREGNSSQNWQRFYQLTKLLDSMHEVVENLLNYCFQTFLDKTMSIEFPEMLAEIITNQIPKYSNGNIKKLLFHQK
# [4] = molecular target: T3, Glucocorticoid receptor; assay: Transrepression activity at glucocorticoid receptor-mediated antiinflammatory activity in human THP1 cells assessed as inhibition of LPS-induced IL-8 production; type: cell-based, THP-1
# [5] = molecular target: T3, Glucocorticoid receptor; assay: Transrepression activity at glucocorticoid receptor-mediated antiinflammatory activity in human HeLa cells assessed as inhibition of TPA-induced collagenase promoter activity by luciferase reporter gene assay; type: cell-based
# [6] = molecular target: T4, Androgen receptor (Homo sapiens, UniProt P10275); assay: Binding affinity to human recombinant androgen receptor expressed in baculovirus infected Sf9 cells
# T4 sequence (P10275 whole entry): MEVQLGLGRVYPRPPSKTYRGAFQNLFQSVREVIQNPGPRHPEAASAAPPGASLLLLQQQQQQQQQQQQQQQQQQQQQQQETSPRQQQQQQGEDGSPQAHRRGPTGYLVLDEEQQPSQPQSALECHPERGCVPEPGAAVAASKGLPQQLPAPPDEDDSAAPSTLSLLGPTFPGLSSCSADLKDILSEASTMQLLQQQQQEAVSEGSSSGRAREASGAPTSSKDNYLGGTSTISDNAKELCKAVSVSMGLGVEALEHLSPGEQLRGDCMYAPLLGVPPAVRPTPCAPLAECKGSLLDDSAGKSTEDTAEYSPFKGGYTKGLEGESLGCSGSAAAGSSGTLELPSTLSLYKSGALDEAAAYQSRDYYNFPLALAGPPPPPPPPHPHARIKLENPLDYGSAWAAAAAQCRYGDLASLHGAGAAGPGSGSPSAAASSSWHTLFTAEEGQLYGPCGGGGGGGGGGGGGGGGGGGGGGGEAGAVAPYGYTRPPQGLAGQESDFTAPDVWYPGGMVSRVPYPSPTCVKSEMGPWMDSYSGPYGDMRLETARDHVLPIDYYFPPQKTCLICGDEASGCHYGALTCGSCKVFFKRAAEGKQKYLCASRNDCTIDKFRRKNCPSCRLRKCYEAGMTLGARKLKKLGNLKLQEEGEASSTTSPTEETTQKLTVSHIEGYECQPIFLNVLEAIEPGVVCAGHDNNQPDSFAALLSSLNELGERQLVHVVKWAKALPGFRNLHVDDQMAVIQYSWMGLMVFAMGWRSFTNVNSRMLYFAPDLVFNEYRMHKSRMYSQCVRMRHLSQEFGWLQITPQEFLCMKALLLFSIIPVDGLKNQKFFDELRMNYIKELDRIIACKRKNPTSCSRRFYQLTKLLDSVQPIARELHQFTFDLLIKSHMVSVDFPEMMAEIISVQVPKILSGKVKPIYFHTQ
# [7] = molecular target: T3, Glucocorticoid receptor; assay: Transactivation activity at glucocorticoid receptor in human HeLa cells assessed as induction of MMTV promoter activity by luciferase reporter gene assay; type: cell-based
Compound,pIC50 [1],pIC50 [2],pIC50 [3],pIC50 [4],pIC50 [5],pIC50 [6],pEC50 [7]
C[C@@H]1C[C@H]2[C@@H]3CCC4=CC(=O)C=C[C@]4(C)[C@@]3(F)[C@@H](O)C[C@]2(C)[C@@]1(O)C(=O)CO [DEXAMETHASONE],< 6.00,,,,,,
Cc1noc(=O)c2ccc(NC(=O)C(O)(CC(C)(C)c3cc(F)ccc3O)C(F)(F)F)cc12 (stereo not drawn),8.10,8.90,8.50,7.30,8.00,6.80,7.60
CC(C)(CC(O)(CNc1cccc2ncccc12)C(F)(F)F)c1cc(F)ccc1O (stereo not drawn),< 6.00,< 6.00,9.00,7.70,8.20,< 6.00,7.10
Cc1noc(=O)c2ccc(NC(=O)C(O)(CC(C)(C)c3cccc4c3OCC4)C(F)(F)F)cc12 (stereo not drawn),,7.10,,,,6.20,
COc1ccc(F)cc1C(C)(C)CC(O)(CNc1ccc2c(=O)onc(C)c2c1)C(F)(F)F (stereo not drawn),7.80,< 6.00,8.00,,,< 6.00,
COc1ccc(F)cc1C(C)(C)CC(O)(C(=O)Nc1ccc2c(=O)onc(C)c2c1)C(F)(F)F (stereo not drawn),7.90,8.10,9.00,,,6.30,
CC(C)(CC(O)(CNc1cccc2ccccc12)C(F)(F)F)c1cc(F)ccc1O (stereo not drawn),< 6.00,< 6.00,7.80,< 6.00,,< 6.00,

# Other lines, results leading:
pIC50 [1],pIC50 [2],pIC50 [3],pIC50 [4],pIC50 [5],pIC50 [6],pEC50 [7],Compound
< 6.00,< 6.00,8.20,8.30,8.50,< 6.00,7.90,Cc1ccc2c(NCC(O)(CC(C)(C)c3cc(F)ccc3O)C(F)(F)F)cccc2n1 (stereo not drawn)
< 6.00,< 6.00,< 6.00,,,< 6.00,,COc1ccc(F)cc1C(C)(C)CC(O)(CNc1cccc2ccccc12)C(F)(F)F (stereo not drawn)
6.00,< 6.00,7.70,7.60,,< 6.00,,COc1ccc(F)cc1C(C)(C)CC(O)(CNc1cccc2ncccc12)C(F)(F)F (stereo not drawn)
< 6.00,< 6.00,9.20,7.60,8.70,< 6.00,7.60,COc1ccc(F)cc1C(C)(C)CC(O)(CNc1cccc2nc(C)ccc12)C(F)(F)F (stereo not drawn)
